Experimental findings from ChEMBL document CHEMBL4387702, “Design and synthesis novel di-carbonyl analogs of curcumin (DACs) act as potent anti-inflammatory agents against LPS-induced acute lung injury (ALI)” (Eur J Med Chem, 2019) are described below.

Each structure is given as a SMILES string. Activity calls are given as the source filed them. The rule behind the calls is not given here.

Data set [1] deals with Mus musculus. Description: Antiinflammatory activity in C57BL/6 mouse model of LPS-induced acute lung injury assessed as reduction in lung wet/dry ratio at 10 mg/kg, ip administered daily for one week prior to LPS challenge and measured after 6 hrs. It counts as functional, organism-based. An outline of the steps:
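C57BL/6 mice (eight per group) received 10 mg/kg i.p. daily for one week; vehicle was 0.9% saline. They were then challenged with intratracheal LPS at 5 mg/kg and sacrificed 6 h later. Endpoints were lung wet/dry weight ratio and total and neutrophil cell counts in BALF, reported as mean ± SEM, n = 6.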

The nature of data set [2]: AUC (0 to t) in Sprague-Dawley rat at 5 mg/kg, iv by UHPLC-MS/MS analysis. It counts as ADME, organism-based. The following applies: in vivo. An outline of the steps:
(§1)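 Male Sprague-Dawley rats (250 ± 20 g) fasted overnight with free access to water, n = 5 per route. Intravenous dose was 5 mg/kg; the intragastric dose is printed as 20 mg/kg in the methods and 50 mg/kg in the table. Tail blood was taken at 0.083, 0.25, 0.5, 1, 2, 4, 6, 9, 12 and 24 h. Samples were centrifuged (12000 rpm, 10 min), deproteinized with 2 volumes of acetonitrile, re-centrifuged and quantified by UHPLC-MS/MS.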

Data set [3] in a line: AUC (0 to infinity) in Sprague-Dawley rat at 50 mg/kg, po by UHPLC-MS/MS analysis. Set-up: dose 50 mg/kg, time infinity, route oral. The following applies: in vivo. It counts as ADME, organism-based. The essentials: as §1
Data set [4] can be described thus: MRT (0 to t) in Sprague-Dawley rat at 50 mg/kg, po by UHPLC-MS/MS analysis. It counts as ADME, organism-based. The settings on record: in vivo. The essentials: as §1
Data set [5] can be described thus: Half life in Sprague-Dawley rat at 50 mg/kg, po by UHPLC-MS/MS analysis. It counts as ADME, organism-based. The following applies: in vivo. The essentials: as §1
Data set [6] is described as follows: Half life in Sprague-Dawley rat at 5 mg/kg, iv by UHPLC-MS/MS analysis. The settings on record: in vivo. It counts as ADME, organism-based. The essentials: as §1
Data set [7] is described as follows: Tmax in Sprague-Dawley rat at 50 mg/kg, po by UHPLC-MS/MS analysis. It counts as ADME, organism-based. The following applies: in vivo. An outline of the steps: (§2)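 Male SD rats (250 ± 20 g), fasted overnight with water ad libitum, dosed intravenously or intragastrically, n = 5. Tail blood taken at 0.083, 0.25, 0.5, 1, 2, 4, 6, 9, 12 and 24 h post-dose and centrifuged 12000 rpm, 10 min. Supernatant mixed with 2 volumes acetonitrile, vortexed and re-centrifuged. Drug measured by UHPLC-MS/MS; PK parameters derived from time-concentration data.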

A short description of data set [8]: Tmax in Sprague-Dawley rat at 5 mg/kg, iv by UHPLC-MS/MS analysis. The following applies: in vivo. It counts as ADME, organism-based. The essentials:
as §2

Data set [9] is described as follows: Apparent volume of distribution during terminal phase in Sprague-Dawley rat at 50 mg/kg, po by UHPLC-MS/MS analysis. It counts as ADME, organism-based. The following applies: in vivo. An outline of the steps: as §1
Data set [10] is described as follows: Cmax in Sprague-Dawley rat at 5 mg/kg, iv by UHPLC-MS/MS analysis. It counts as ADME, organism-based. The following applies: in vivo. The arrangement: dose 5 mg/kg, route intravenous. The essentials:
as §1

With `COc1cc(/C=C/C(=O)N2CCC/C(=C\c3cc(OC)c(OC)c(OC)c3)C2=O)ccc1O`, the outcome in data set [1] was Active.

A word on the AUC(0-t): it is exposure summed from dosing to a finite time, without extrapolation to infinity. As usually defined, the AUC is the area under the concentration-time curve, a measure of exposure. Usually MRT last stands for the average time that molecules of a dose stay in the body. For orientation: Tmax means the time from dosing to the highest level. As usually defined, the Cmax is the maximum level reached in the sampled fluid or tissue. For the molecule `COc1cc(/C=C/C(=O)N2CCC/C(=C\c3cc(OC)c(OC)c(OC)c3)C2=O)ccc1OC(C)=O`, the AUC(0-t) in [2] came out at 34.4 ng·h/mL. Moreover, the area under the curve (AUC) in data set [3] was found to be 325.6 ng·h/mL. Further, the MRT last in data set [4] stood at 7.8 h. Further, the t1/2 in data set [5] was found to be 6.7 h; in data set [6] it was 0.2 h. In addition, the values for the Tmax in data set [7] and in [8] were 3.3 h and 6 min, respectively. The Vz/F in [9] was determined as 827.1 L/kg. The molecule also showed a Cmax in data set [10] of 16.4 ng/mL.
